Measurements: ChEMBL document CHEMBL1140227, “Histone deacetylase inhibitors through click chemistry” (J Med Chem, 2008)

Tests used:
Format in all cases: functional
[1] = system: KM12; test: Growth inhibition of human KM12 cells at 10 uM relative to control; settings: values are per cent of control
Procedure, shortened: (§1)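 Single-dose preliminary screen in the NCI human cancer cell line panel, run by the NIH. Percent inhibition of cell line growth was calculated by comparison with untreated samples.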

[2] = system: SF-539; test: Growth inhibition of human SF539 cells at 10 uM relative to control; settings: values are per cent of control; procedure, shortened: as §1
[3] = system: A498; test: Growth inhibition of human A498 cells at 10 uM relative to control; settings: values are per cent of control; procedure, shortened: as §1
[4] = system: MDA-MB-468; test: Growth inhibition of human MDA-MB-468 cells at 10 uM relative to control; settings: values are per cent of control; procedure, shortened: as §1
[5] = system: MDA-MB-435; test: Growth inhibition of human MDA-MB-435 cells at 10 uM relative to control; settings: values are per cent of control; procedure, shortened: as §1
[6] = system: 786-0; test: Growth inhibition of human 786-0 cells at 10 uM relative to control; settings: values are per cent of control; procedure, shortened: as §1
[7] = system: HT-29; test: Growth inhibition of human HT-29 cells at 10 uM relative to control; settings: values are per cent of control; procedure, shortened: as §1
[8] = system: NCI-H226; test: Growth inhibition of human NCI-H226 cells at 10 uM relative to control; settings: values are per cent of control; procedure, shortened: as §1
[9] = system: NCI-H322M; test: Growth inhibition of human NCI-H322M cells at 10 uM relative to control; settings: values are per cent of control; procedure, shortened: as §1
[10] = system: UO-31; test: Growth inhibition of human UO31 cells at 10 uM relative to control; settings: values are per cent of control
Procedure, shortened: (§2)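 Single-dose NCI human tumour cell line screen, run by the NIH. Percent inhibition of cell line growth was calculated by comparison with untreated samples.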

[11] = Growth inhibition of human Hs 578T cells at 10 uM relative to control; settings: values are per cent of control; procedure, shortened: as §1
[12] = system: SW-620; test: Growth inhibition of human SW620 cells at 10 uM relative to control; settings: values are per cent of control; procedure, shortened: as §2
[13] = system: SK-OV-3; test: Growth inhibition of human SKOV3 cells at 10 uM relative to control; settings: values are per cent of control; procedure, shortened: as §1
[14] = system: UACC-257; test: Growth inhibition of human UACC257 cells at 10 uM relative to control; settings: values are per cent of control; procedure, shortened: as §2
[15] = system: OVCAR-8; test: Growth inhibition of human OVCAR8 cells at 10 uM relative to control; settings: values are per cent of control; procedure, shortened: as §1
[16] = system: NCI-H460; test: Growth inhibition of human NCI-H460 cells at 10 uM relative to control; settings: values are per cent of control; procedure, shortened: as §1
[17] = system: EKVX; test: Growth inhibition of human EKVX cells at 10 uM relative to control; settings: values are per cent of control; procedure, shortened: as §1
[18] = system: SF-268; test: Growth inhibition of human SF268 cells at 10 uM relative to control; settings: values are per cent of control; procedure, shortened: as §1
[19] = system: CCRF-CEM; test: Growth inhibition of human CCRF-CEM cells at 10 uM relative to control; settings: values are per cent of control; procedure, shortened: as §1
[20] = system: SN12C; test: Growth inhibition of human SN12C cells at 10 uM relative to control; settings: values are per cent of control; procedure, shortened: as §1
[21] = system: SK-MEL-2; test: Growth inhibition of human SK-MEL-2 cells at 10 uM relative to control; settings: values are per cent of control; procedure, shortened: as §1
[22] = Growth inhibition of human RPMI8266 cells at 10 uM relative to control; settings: values are per cent of control; procedure, shortened: as §1
[23] = system: IGROV-1; test: Growth inhibition of human IGROV1 cells at 10 uM relative to control; settings: values are per cent of control; procedure, shortened: as §1
[24] = system: HCT-15; test: Growth inhibition of human HCT15 cells at 10 uM relative to control; settings: values are per cent of control; procedure, shortened: as §1
[25] = system: SNB-75; test: Growth inhibition of human SNB75 cells at 10 uM relative to control; settings: values are per cent of control; procedure, shortened: as §2
[26] = system: HCT-116; test: Growth inhibition of human HCT116 cells at 10 uM relative to control; settings: values are per cent of control; procedure, shortened: as §1
[27] = system: SNB-19; test: Growth inhibition of human SNB19 cells at 10 uM relative to control; settings: values are per cent of control; procedure, shortened: as §1
[28] = system: CAKI-1; test: Growth inhibition of human Caki1 cells at 10 uM relative to control; settings: values are per cent of control; procedure, shortened: as §1
[29] = system: LOX IMVI; test: Growth inhibition of human LOXIMVI cells at 10 uM relative to control; settings: values are per cent of control; procedure, shortened: as §1
[30] = cells; settings: Homo sapiens, Cancer cell lines
[31] = system: Leukemia cell; test: cells; settings: Homo sapiens

O=C(/C=C/c1cn(CC(=O)Nc2ccccc2)nn1)NO
growth, % of control at 10 µM [1]: 76% | growth, % of control at 10 µM [2]: 107% | growth, % of control at 10 µM [3]: 105% | growth, % of control at 10 µM [4]: 64.2% | growth, % of control at 10 µM [5]: 63.4% | growth, % of control at 10 µM [6]: 69.5% | growth, % of control at 10 µM [7]: 51.9% | growth, % of control at 10 µM [8]: 94.1% | growth, % of control at 10 µM [9]: 41.8% | growth, % of control at 10 µM [10]: 74% | growth, % of control at 10 µM [11]: 84.2% | growth, % of control at 10 µM [12]: 91.5% | growth, % of control at 10 µM [13]: 79.5% | growth, % of control at 10 µM [14]: 54.4% | growth, % of control at 10 µM [15]: 51.9% | growth, % of control at 10 µM [16]: 86.1% | growth, % of control at 10 µM [17]: 70.5% | growth, % of control at 10 µM [18]: 66.8% | growth, % of control at 10 µM [19]: 57.1% | growth, % of control at 10 µM [20]: 89% | growth, % of control at 10 µM [21]: 51.1% | growth, % of control at 10 µM [22]: 64.2% | growth, % of control at 10 µM [23]: 86.4% | growth, % of control at 10 µM [24]: 105% | growth, % of control at 10 µM [25]: 88.5% | growth, % of control at 10 µM [26]: 55.3% | growth, % of control at 10 µM [27]: 105% | growth, % of control at 10 µM [28]: 81.7% | growth, % of control at 10 µM [29]: 95.4% | inhibition at 10 µM [30]: 74% | inhibition at 10 µM [31]: 84%
